Results from different studies.
Compare with care: the assays were run in different laboratories.
Observed: cell growth or viability

CC(=O)Nc1nc2cc(-c3ccc4ncn(Cc5ccccc5)c(=O)c4c3)ccc2s1
IC50 (NCI-H1975; MTT; 72 h): > 20 µM

CCCCCCCCCCCCCCCCCCOc1ccccc1CC(=O)OCC[N+]1(C)CCOCC1
inhibition (NCI-H322M; SRB; 10 µM): 20.2%

CCCC(=O)Nc1nc2cc(-c3ccc4ncn(Cc5ccccc5)c(=O)c4c3)ccc2s1
IC50 (NCI-H1975; MTT; 72 h): > 20 µM

CCCCn1cnc2ccc(-c3ccc(NC(=O)Nc4ccc(OC(F)(F)F)cc4)nc3)cc2c1=O
IC50 (NCI-H1975; CCK-8; 72 h): 0.47 µM

C[C@H](N)C(=O)Nc1ccccc1/N=c1\cc(-c2ccc3c(c2)OCCO3)oc2cc(F)ccc12
inhibition (NCI-H1975; CCK-8; 1 µM): -0.65%

O=C(Nc1ccc(Br)cc1)Nc1nc2cc(-c3ccc4ncn(Cc5ccccc5)c(=O)c4c3)ccc2s1
IC50 (NCI-H1975; MTT; 72 h): > 20 µM

C[C@H](Nc1ccc2c(c1)OCCn1cc(N3C(=O)OC[C@H]3C(F)F)nc1-2)C(N)=O
EC50 (MKN-1; ATP luminescence; 5 days): 0.438 µM

CCCCCCCCCCCCCCCCCCOc1cccc(CC(=O)OCC[N+](C)(C)C)c1
inhibition (NCI-H322M; SRB; 10 µM): 0.32%

COc1ccc2/c(=N/c3ccccc3NC(=O)CN)cc(-c3ccc4c(c3)OCCO4)oc2c1
inhibition (NCI-H1975; CCK-8; 1 µM): 8.23%

CC(=O)O[C@H]1C(=O)[C@@]2(C)[C@H]([C@H](OC(=O)c3ccccc3)[C@]3(O)C[C@H](OC(=O)[C@H](O)[C@@H](NC(=O)c4ccccc4)c4ccccc4)C(C)=C1C3(C)C)[C@]1(OC(C)=O)CO[C@@H]1C[C@@H]2O
IC50 (NCI-H1975; MTT; 72 h): 0.072 µM

CCCCCCCCCCCCCCCCCCOc1cccc(CC(=O)OCC[N+]2(C)CCOCC2)c1
inhibition (NCI-H322M; SRB; 10 µM): 1.47%

Cc1nc(NC(=O)N2CCC[C@H]2C(N)=O)sc1-c1ccnc(C(C)(C)C(F)(F)F)c1
EC50 (MKN-1; ATP luminescence; 5 days): 2.11 µM

CCCCn1cnc2ccc(-c3ccc(NC(=O)Nc4ccc(F)cc4)nc3)cc2c1=O
IC50 (NCI-H1975; CCK-8; 72 h): 1.41 µM

NCCC(=O)Nc1ccccc1/N=c1\cc(-c2ccc3nc(N)oc3c2)oc2ccc(F)cc12
inhibition (NCI-H1975; CCK-8; 1 µM): 63.7%

O=C(Nc1ccc(-c2ccc3ncn(Cc4ccccc4)c(=O)c3c2)cn1)C1CCC1
IC50 (NCI-H1975; CCK-8; 72 h): > 10 µM

O=C(Nc1ccccc1/N=c1\cc(-c2ccc3c(c2)OCCO3)oc2cc(F)ccc12)N1CCOCC1
inhibition (NCI-H1975; CCK-8; 1 µM): 2.35%

CCCCn1cnc2ccc(-c3ccc(NC(=O)NCc4ccccc4)nc3)cc2c1=O
IC50 (NCI-H1975; CCK-8; 72 h): 0.29 µM

O=C(Nc1ccc(F)cc1)Nc1nc2cc(-c3ccc4ncn(CC5CC5)c(=O)c4c3)ccc2s1
IC50 (NCI-H1975; MTT; 72 h): 1.13 µM

NCCCC(=O)Nc1ccccc1/N=c1\cc(-c2ccc3c(c2)OCO3)oc2ccccc12
inhibition (NCI-H1975; CCK-8; 1 µM): 1.32%

CCCCC(=O)Nc1ccc(-c2ccc3ncn(CCCF)c(=O)c3c2)cn1
IC50 (NCI-H1975; CCK-8; 72 h): 0.14 µM

CCCCCCCCCCCCCCCCCCOc1ccccc1CC(=O)OCC[N+]1(C)CCCC1
inhibition (NCI-H322M; SRB; 10 µM): 31.9%

Cc1nc(Nc2ncc(C(=O)Nc3c(C)cccc3Cl)s2)cc(N2CC[C@H](O)C2)n1
inhibition (Pfeiffer; ATP luminescence; 10 µM; 72 h): 96%

CCCCCCCCCCCCCCCCCCOc1ccc(CC(=O)OCC[N+]2(C)CCCCC2)cc1
inhibition (NCI-H322M; SRB; 10 µM): 3.63%

O=C(Nc1ccc(F)cc1)Nc1nc2cc(-c3ccc4ncn(Cc5ccccc5)c(=O)c4c3)ccc2s1
IC50 (NCI-H1975; MTT; 72 h): 2.34 µM

NCCC(=O)Nc1cccc(/N=c2\cc(-c3ccc4c(c3)OCO4)oc3ccccc23)c1
inhibition (NCI-H1975; CCK-8; 1 µM): 2.94%

CCCCCCCCCCCCCCCCCCOc1ccccc1CC(=O)OCC[N+](CC)(CC)CC
inhibition (NCI-H322M; SRB; 10 µM): 29.4%

CCCCn1cnc2ccc(-c3ccc(NC(=O)Nc4ccccc4)nc3)cc2c1=O
IC50 (NCI-H1975; CCK-8; 72 h): 2.46 µM

NCC(=O)Nc1ccccc1/N=c1\cc(-c2ccc3c(c2)OCCO3)oc2ccccc12
inhibition (NCI-H1975; CCK-8; 1 µM): 0.57%

CCCn1cnc2ccc(-c3ccc(NC(=O)CC)nc3)cc2c1=O
IC50 (NCI-H1975; CCK-8; 72 h): 1.08 µM

CCCCCCCCCCCCCCCCCCOc1cccc(CC(=O)OCCC[N+](C)(C)C)c1
inhibition (NCI-H322M; SRB; 10 µM): 4.07%

O=C(Nc1cc(C(F)(F)F)cc(C(F)(F)F)c1)Nc1nc2cc(-c3ccc4ncn(Cc5ccccc5)c(=O)c4c3)ccc2s1
IC50 (NCI-H1975; MTT; 72 h): > 20 µM

CCCCC(=O)Nc1ncc(-c2ccc3ncn(CCC)c(=O)c3c2)cn1
IC50 (NCI-H1975; CCK-8; 72 h): 2.87 µM

CC(C)(C)[C@H](N)C(=O)Nc1ccccc1/N=c1\cc(-c2ccc3c(c2)OCO3)oc2ccccc12
inhibition (NCI-H1975; CCK-8; 1 µM): 3.21%

Cc1cc(C)cc(NC(=O)Nc2nc3cc(-c4ccc5ncn(Cc6ccccc6)c(=O)c5c4)ccc3s2)c1
IC50 (NCI-H1975; MTT; 72 h): > 20 µM
